# Measured values: PubChem BioAssay
# The source made the active and inactive calls. Cut-off read from the data, not from the text of the source, unless noted: active = inhibition above about 30%; inactive = the rest.
# How the values were obtained:
# [1] = Her2 expression decrease, cell viability multiplex – SKBR3 breast tumor cells, AlphaScreen, ATP viability, primary screen (AID 461;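 active = Her2 level under about 52% in both replicate screens, with viability over 70% of control, limit read from the data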;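 for Her2 level: lower value means less Her2 protein in the cells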;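 for viability: percent of carrier control wells set as 100% viability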); settings: SKBR3 Her2 protein level, 18-24 h, measured here: SKBR3 viability, ATP luminescence, at 10 µM
# [2] = biological target: Receptor tyrosine-protein kinase erbB-2 (Homo sapiens) (UniProt P04626); test: as above; settings: 18-24 h, at 10 µM, stronger effect = lower value
# Sequence of Receptor tyrosine-protein kinase erbB-2 (Homo sapiens) (P04626 whole entry, looked up): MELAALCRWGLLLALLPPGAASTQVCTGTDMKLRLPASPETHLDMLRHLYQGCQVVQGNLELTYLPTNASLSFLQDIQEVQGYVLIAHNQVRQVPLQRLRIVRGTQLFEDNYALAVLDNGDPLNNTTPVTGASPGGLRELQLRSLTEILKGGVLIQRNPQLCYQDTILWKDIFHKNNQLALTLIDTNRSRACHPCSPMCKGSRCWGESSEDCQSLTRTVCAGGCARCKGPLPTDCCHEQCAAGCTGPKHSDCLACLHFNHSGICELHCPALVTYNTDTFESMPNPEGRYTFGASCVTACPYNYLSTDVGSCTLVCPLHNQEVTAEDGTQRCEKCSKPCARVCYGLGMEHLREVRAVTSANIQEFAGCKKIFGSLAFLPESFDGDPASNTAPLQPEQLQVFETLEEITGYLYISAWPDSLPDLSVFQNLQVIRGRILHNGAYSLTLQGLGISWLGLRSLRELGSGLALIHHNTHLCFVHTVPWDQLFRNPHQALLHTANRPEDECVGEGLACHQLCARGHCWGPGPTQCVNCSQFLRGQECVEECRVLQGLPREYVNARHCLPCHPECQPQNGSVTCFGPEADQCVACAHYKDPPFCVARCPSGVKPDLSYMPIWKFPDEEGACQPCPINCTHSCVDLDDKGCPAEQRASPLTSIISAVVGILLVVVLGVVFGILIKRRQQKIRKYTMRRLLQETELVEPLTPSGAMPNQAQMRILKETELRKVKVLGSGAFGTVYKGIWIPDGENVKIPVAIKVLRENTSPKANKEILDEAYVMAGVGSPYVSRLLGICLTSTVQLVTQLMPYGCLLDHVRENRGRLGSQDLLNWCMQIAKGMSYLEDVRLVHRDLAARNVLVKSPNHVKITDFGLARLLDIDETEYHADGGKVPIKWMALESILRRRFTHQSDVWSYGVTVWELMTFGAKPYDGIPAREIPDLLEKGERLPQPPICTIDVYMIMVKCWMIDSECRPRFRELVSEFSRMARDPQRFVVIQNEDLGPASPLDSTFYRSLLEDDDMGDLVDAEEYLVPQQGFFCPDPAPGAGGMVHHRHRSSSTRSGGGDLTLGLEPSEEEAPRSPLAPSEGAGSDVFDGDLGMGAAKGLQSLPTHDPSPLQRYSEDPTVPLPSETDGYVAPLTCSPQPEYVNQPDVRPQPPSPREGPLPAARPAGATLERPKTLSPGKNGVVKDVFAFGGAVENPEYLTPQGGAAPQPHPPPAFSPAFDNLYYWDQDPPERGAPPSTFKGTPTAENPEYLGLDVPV
# [3] = reduced viability of SK-BR-3 breast cancer cells – cell-based, 24 h, human, pilot screen (AID 572;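 active = viability at or below 10% of carrier control in both of two separate runs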;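 note: compound exposure lasted between 18 and 24 h rather than exactly 24 h; 100% = carrier-treated control wells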); settings: SK-BR-3 viability, CellTiter-Glo luminescence, at 10 µM, stronger effect = lower value
# [4] = HUVEC growth inhibition – cell-based, human, primary screen (AID 575;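 active = viability at or below 30% in both replicate assays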;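 note: 100% = median of untreated cell wells with 0.1% DMSO on each plate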); settings: HUVEC proliferation, CellTiter-Glo luminescence, 72 h; at 10 µM; stronger effect = lower value
# Summary of the method: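 Material: primary human umbilical vein endothelial cells / Schedule: 72 h exposure, 37 °C, 5% CO2, 30 min RT equilibration / Signal: ATP-based CellTiter-Glo luminescent read / Read-out basis: percent of median DMSO-control luminescence / Control set: 32 DMSO-only cell-control wells (high), 32 MePR drug-control wells (low) per plate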
# [5] = H69AR cell proliferation blockers – human, duplicate replicates, primary screen (AID 580;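 active = viability at or under a set limit in both replicates, limit being median viability minus 3 SD, cut at about 48% in these data, passing the limit was not always enough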;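 note: 100% = mean luminescence of untreated wells and 0% = no signal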); settings: H69AR lung tumor cells viability, ATP luminescence, 72 h; at 10 µM; stronger effect = lower value
# [6] = MRP1 drug-resistance reversers in H69AR cells – cell-based, doxorubicin co-treatment, pilot screen (AID 601;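 active = viability loss from added drug above about 55%, and viability with drug at most 40%, in both replicates, limit read from the data, passing the limit was not always enough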); settings: CellTiter-Glo, 72 h, at 10 µM; for differential viability (reversal): stronger effect = higher value
# [7] = yeast transport mutant growth inhibition pilot in 384-well plates, post-Golgi transport modulator project (AID 636; in the data active = inhibition above about 31%); settings: absorbance 615 nm, about 18 h, stronger effect = higher value
# [8] = growth suppression of yeast trafficking mutant, preliminary HTS, modulators of trafficking downstream of Golgi apparatus project, 1536-format plate, OD 615 nm (AID 637); settings: yeast transport mutant growth, absorbance 615 nm, 18 h; stronger effect = higher value
# [9] = H69AR cells + 2 uM doxorubicin, measured here: viability with 2 uM doxorubicin, stronger effect = lower value
# [10] = H69AR cells, compound alone cytotoxicity
Structure (SMILES),viability [1] [%],Her2 level [2],viability [3],viability [4],viability [5],differential viability (reversal) ([6]; H69AR cells + 2 uM doxorubicin),"viability [6, 9] [%]","viability [6, 10] [%]",inhibition [7],inhibition [8]
COc1ccc(C)cc1S(=O)(=O)N1CCN(Cc2ccccc2)CC1,98,94.5% (inactive),98% (inactive),96.1% (inactive),91.2% (inactive),-1.38% (inactive),92.6,91.2,-2.24% (inactive),1.13% (inactive)
Cc1ccc(NC(=O)CCC(=O)O)cc1F,106,82.5% (inactive),106% (inactive),88.8% (inactive),104% (inactive),12.2% (inactive),91.8,104,-6.3% (inactive),-2.7% (inactive)
O=C(O)CCCCCNc1nc(=S)[nH]c2ccccc12,107,99% (inactive),107% (inactive),99.7% (inactive),89.3% (inactive),10.3% (inactive),79,89.3,-5.92% (inactive),-1.59% (inactive)
CCOc1cc(C(=O)NCC2CCCO2)cc(OCC)c1OCC (stereo not given),100,110% (inactive),100% (inactive),119% (inactive),102% (inactive),10% (inactive),92.2,102,-4.86% (inactive),-5.33% (inactive)
O=C(CSc1nnc(Cc2ccccc2)n1C1CCCCC1)N1CCOCC1,92.5,110% (inactive),92.5% (inactive),97.9% (inactive),95.6% (inactive),6.44% (inactive),89.2,95.6,-3.03% (inactive),-3.97% (inactive)
CC(C)C(NC(=O)OCc1ccccc1)C(=O)OCC(=O)NCc1ccco1 (stereo not given),100,108% (inactive),100% (inactive),86.2% (inactive),85.3% (inactive),7.68% (inactive),77.6,85.3,-1.18% (inactive),-11.3% (inactive)
O=C1CCc2cc(S(=O)(=O)N3CCC(C(=O)Nc4nccs4)CC3)ccc2N1,98,105% (inactive),98% (inactive),110% (inactive),85.3% (inactive),4.98% (inactive),80.3,85.3,-1.67% (inactive),-1.17% (inactive)
COc1ccccc1-c1nc2n(n1)C(c1cccs1)C(C(=O)Nc1cccnc1)=C(C)N2 (stereo not given),83.5,95.5% (inactive),83.5% (inactive),97.9% (inactive),87.1% (inactive),0.115% (inactive),87,87.1,-2.43% (inactive),-4.92% (inactive)
Clc1ccc(Cn2ncc3c(NCc4cccnc4)ncnc32)cc1,77.5,86% (inactive),77.5% (inactive),90.5% (inactive),92% (inactive),-4.09% (inactive),96.1,92,-0.53% (inactive),3.77% (inactive)
C=COC(=O)CSc1snc(SCC(=O)OC)c1C#N,85.5,92.5% (inactive),85.5% (inactive),66.2% (inactive),98.9% (inactive),3.02% (inactive),95.9,98.9,-5.89% (inactive),6.98% (inactive)
COCCNC(=O)CSc1nc(-c2ccc(OC)c(OC)c2)cc(C(F)(F)F)n1,98.5,94% (inactive),98.5% (inactive),101% (inactive),89% (inactive),-11.1% (inactive),100,89,1.84% (inactive),-2.3% (inactive)
CC(=O)NC1(c2nnnn2CCOC(=O)Nc2ccc(Cl)cc2)CCCCC1,112,89% (inactive),112% (inactive),98.5% (inactive),98.5% (inactive),13% (inactive),85.4,98.5,-3.29% (inactive),8.69% (inactive)
COc1ccccc1N=Cc1nc(-c2ccccc2)oc1OC(C)=O,99,82.5% (inactive),99% (inactive),79.2% (inactive),63.1% (inactive),-13.8% (inactive),76.8,63.1,-4.61% (inactive),-2.38% (inactive)
Cc1sc(NC(=O)CSc2nnc(COc3ccccc3)n2C)c(C#N)c1C,83,75.5% (inactive),83% (inactive),72.2% (inactive),70.3% (inactive),-3.05% (inactive),73.3,70.3,-1.3% (inactive),-7.3% (inactive)
Cn1c(=O)c2c(nc(Br)n2CCSc2ncccn2)n(C)c1=O,98,114% (inactive),98% (inactive),106% (inactive),103% (inactive),21.7% (inactive),81.1,103,-1.87% (inactive),-10.2% (inactive)
OCc1cn(-c2ccccc2)nc1-c1ccc2c(c1)OCCO2,93,102% (inactive),93% (inactive),70.5% (inactive),83.9% (inactive),-4.38% (inactive),88.3,83.9,-7.95% (inactive),-4.44% (inactive)

Structure (SMILES),viability [1] [%],Her2 level [2],viability [3],viability [4],viability [5],differential viability (reversal) ([6]; H69AR cells + 2 uM doxorubicin),"viability [6, 9] [%]","viability [6, 10] [%]",inhibition [7],inhibition [8]
CCOC(=O)CSc1nc(N)c2c3c(sc2n1)CCCC3,104,96.5% (inactive),104% (inactive),78.7% (inactive),89.3% (inactive),0.02% (inactive),89.3,89.3,0.8% (inactive),2.58% (inactive)
O=S(=O)(NCc1ccco1)c1cccc2cccnc12,105,93.5% (inactive),105% (inactive),89.7% (inactive),79% (inactive),-9.52% (inactive),88.5,79,-1.18% (inactive),-1.45% (inactive)
O=C(NCc1cccnc1)c1cn(CCc2ccccc2)nn1,99.5,93% (inactive),99.5% (inactive),130% (inactive),109% (inactive),20.4% (inactive),89,109,-5.27% (inactive),4.33% (inactive)
CCCCOc1cc(=O)[nH]c(=O)[nH]1,108,99% (inactive),108% (inactive),95.2% (inactive),102% (inactive),8.32% (inactive),93.4,102,-2.11% (inactive),-7.33% (inactive)
COc1ccc(-c2onc(C)c2-c2ccccc2)c(O)c1,99.5,73% (inactive),99.5% (inactive),79.6% (inactive),18.5% (active),-44.4% (inactive),62.9,18.5,-4.53% (inactive),0.32% (inactive)
CC(=O)Nc1sc2c(c1CN1CCN(c3ccccn3)CC1)CCCC2,66,85.5% (inactive),66% (inactive),96% (inactive),95.4% (inactive),12% (inactive),83.3,95.4,-2.53% (inactive),-10.5% (inactive)
O=C(NCc1ccccc1)c1ccc(OC2CSC2)cc1,88,103% (inactive),88% (inactive),91.5% (inactive),112% (inactive),18.5% (inactive),93.6,112,2.34% (inactive),-11% (inactive)
CS(=O)(=O)C1=C(O)C(=O)N(c2ccccc2)C1c1ccccc1 (stereo not given),109,106% (inactive),109% (inactive),104% (inactive),105% (inactive),10.3% (inactive),94.4,105,-4.73% (inactive),0.33% (inactive)
CCCCCn1c(CN2CCN(C)CC2)nc2c1c(=O)n(C)c(=O)n2C,103,103% (inactive),103% (inactive),98.4% (inactive),85.9% (inactive),-6.67% (inactive),92.5,85.9,-3.87% (inactive),-2.67% (inactive)
Cc1cc(Cl)c(S(=O)(=O)N2CCN(c3ccc(F)cc3)CC2)cc1OCC(N)=O,82.5,100% (inactive),82.5% (inactive),97.1% (inactive),80.5% (inactive),1.14% (inactive),79.3,80.5,-5.66% (inactive),8.85% (inactive)
COc1cc(OC)c(C2N(C)c3ccccc3N2C)cc1OC,91.5,112% (inactive),91.5% (inactive),86.7% (inactive),107% (inactive),8.16% (inactive),98.4,107,-5.68% (inactive),4.26% (inactive)
O=C(CC(C(=O)N1CCc2ccccc21)n1ccnc1)NCc1cccnc1 (stereo not given),100,100% (inactive),100% (inactive),97.9% (inactive),89.1% (inactive),-10.9% (inactive),100,89.1,1.17% (inactive),1.8% (inactive)
N#Cc1c(N)nc2c(c1-c1ccncc1)CCCCC2,102,86.5% (inactive),102% (inactive),78.2% (inactive),90.7% (inactive),-3.37% (inactive),94,90.7,-4.4% (inactive),4.43% (inactive)
CC(=O)C1=C(O)C(=O)N(c2ccc(C(=O)O)cc2)C1c1ccccc1 (stereo not given),107,89% (inactive),107% (inactive),117% (inactive),102% (inactive),5.88% (inactive),95.7,102,-0.66% (inactive),1.8% (inactive)
O=C(CNc1ccc(Oc2ccccc2)cc1)N1CCOCC1,92.5,95.5% (inactive),92.5% (inactive),92.1% (inactive),105% (inactive),4.96% (inactive),100,105,-7.81% (inactive),6.98% (inactive)
